From the EternaBench riboswitch data

Tested on: MS2 coat protein
Assay: apparent Kd, MS2 coat protein; higher = weaker binding; RNA-MaP array; FMN 200 µM where present
Outline: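 The apparent Kd is reported as the median of filtered per-cluster binding-curve fits. To get these curves, designs transcribed by stalled E. coli RNA polymerase on Illumina sequencing-chip clusters were titrated with SNAP-549-labelled MS2 coat protein from 0.7 or 1.5 nM, doubling to 3 µM. Titrations were run without and then with constant ligand in 100 mM Tris-HCl pH 7.5, 80 mM KCl, 4 mM MgCl2, BSA, DTT, yeast tRNA and Tween-20, and green signal was normalised to red-channel RNA signal and control-cluster median Fmax.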

[1] = designed as: OFF switch for flavin mononucleotide, no ligand
[2] = ligand present: flavin mononucleotide, designed as: OFF switch for flavin mononucleotide
[3] = designed as: ON switch for flavin mononucleotide, no ligand
[4] = ligand present: flavin mononucleotide, designed as: ON switch for flavin mononucleotide

Sequence	apparent Kd [1] [nM]	apparent Kd [2] [nM]	apparent Kd [3] [nM]	apparent Kd [4] [nM]
GUGACACAUGAGGAUCACCCAUGUGAGGAUAUGAUACUAUGUACUUCGGUACAUAGUAUCAGAAGGCACAGUGA	50.2	119		
GUGACCCAUUAACAGUUACCACAUGAGGAUCACCCAUGUGCGAAGGAUAUAGACUGCUAUGCGUGCUAGAAGGUCGCGCGUGGC	6.32	6.63		
GUGACGAAUGUAGGAUAUGCUGAGGAAUACUCAGCAGAAGGACAUGAGGAUCACCCAUGUCAUCCUUAUAAUAAAUAUCGUCAC	13.4	17.7		
GUGAUACAUGAGGAUCACCCAUGUCAGGAUAUGAUACUAUGUACUUCGGUACAUAGUAUCAGAAGGGACAGUGA	138	92.5		
GUGCAUACGUGAGGAUAUGUAUUAGAUAGUGGUACAGAAGGCAUGUCUGAUGACAUGAGGAUCACCCAUGUUGGCACAGUGCGC			59.7	29.6
GUGCCAUAUGAGAAGGCGAUCAUGAAACAUGAUCGAGGAUAUCAUGAAAACAUGAGGAUCACCCAUGUAUGGGUAUUAAGGUAC			64.3	28.9
GUGCGUGGCUAGGAUAUUGUGGAGUUUAGUCAGCGAGAAGGAGCCACAUGAGGAUCACCCAUGUGGUGAAGCUC	19.9	75		
GUGCGUGGCUAGGAUAUUGUGGAGUUUAGUCAGCGAGAAGGCGCCACAUGAGGAUCACCCAUGUGGUGUUGCUC	13.1	14.7		
GUGCUGGAGCUUUGCUUUAGUCGUACAUGAGGAUCACCCAUGUAGGAUAUGGUAGGCUUUGCUUACUAGAAGGAUAGAGUGGUC	40.3	26.8		
GUGCUUGUCGGAGGAUAUGGUUACAUGAGGAUCACCCAUGUUAUGCUUGGUUACUUGUUUAGUUUCCAGAAGGUCGAUUGGUUG	69.6	132		
GUGGACGUCGUAGGAUAUGUAGGAUAUUCCUACAUGAGGAUCACCCAUGUUGACAUGGAAGAAGGACAGAAGGACGAUGUCCAU			262	4.51
GUGGCUAGUACAGGAUAUUAGUGCGUGUAGUAUUGAGAAGGGUACAUGAGGAUCACCCAUGUGAUCAAUCACUGUUAAGGUCGC	252	177		
GUGGUACAUGAGGAUCACCCAUGUUAGGAUAUCGCGUGGUUUUUUGCGGCCGCGCGCGCGAGAAGGGACGUCUU	41.4	31.7		
GUGGUCAGACAUGAGGAUCACCCAUGUGGAAUAAAUAACGUCAAGGAUAUUCAAUAUAGGAUAUAGAAGAAGGUGAGAUUGGUG			153	177
GUGGUCAGACAUGAGGAUCACCCAUGUGGAAUAAAUAAGGAAAAGGAUAUCGAAUAUAGGAUAUACGAGAAGGUUUGGUUGGUG			96.5	98.8
GUGGUCAGACAUGAGGAUCACCCAUGUGGAAUAAAUAAGGAAAAGGAUAUGGAAUAUAGGAUAUACCAGAAGGUUUGGUUGGUG			105	127
GUGGUCAGACAUGAGGAUCACCCAUGUGGAAUAAAUAAGGAGAAGGAUAUCUAAUAUAGGAUAUAAGAGAAGGUUUGGUUGGUG			74	68
GUGGUGCAUAUACGUGGAUGUACAUGAGGAUCACCCAUGUAAGAGGAUAUGCGGAUACUAGCUCAGUAGAAGGCUUACAAAUGA	9.74	9.15		
GUGUACAGAGGAUAUACAUAAGCUAGGAAACUAGCAAACUCACAUGAGGAUCACCCAUGUAGAAGGCUGUACAC	48	257		

Sequence	apparent Kd [1] [nM]	apparent Kd [2] [nM]	apparent Kd [3] [nM]	apparent Kd [4] [nM]
GUGUACAGAGGAUAUACAUGAGCUAGGAAACUAGCAACUUCACAUGAGGAUCACCCAUGUAGAAGGCUGUACAC	26	128		
GUGUACAGAGGAUAUACUUAUGGAGUUACGAAAGUAACUUCACAUGAGGAUCACCCAUGUAGAAGGCUGUACAC	27.3	31		
GUGUAGAUAGGAUAUACAUGAGUCUAGCGAAGCUAGAUUCUACAUGAGGAUCACCCAUGUAGAAGGGUCUACAC	15.9	18.5		
GUUAGUUAAGGAUAUACUGGGAGCUGCGGCGUCUCGCCGCAACAUGAGGAUCACCCAUGUAGAAGGUGACCAUU	320	229		
GUUAUACAUGAGGAUCACCCAUGUCAAUGUAGUCGAGGAUAUGGGUAGCUAUGAGGCGUACUAGAAGGCGAGGAGU			77.8	160
GUUAUUUAUGUAGGAUAUGCGAGGCGAGCCUGAGCAGAAGGACAUGAGGAUCACCCAUGUAUUGCGGUUUAUGUUCAGAUCGCU	15.3	19		
GUUCAAGUAAAGGAUAUGUAGAGCCGCGAGGCCGCAGAAGGUUGCACAUGAGGAUCACCCAUGUCGUCUCUGAU	17.1	21.2		
GUUGCACAAAUUAACAUGAGGAUCACCCAUGUCAAAAGACAUGAGGAUAUGGAUCUGAAGAAGAUCCAGAAGGCAUAGUGCUAA			370	23.7
GUUGGCUGAGGAUAUGCUUGCGUGCGUUUGUGUCGCGGGUGACAUGAGGAUCACCCAUGUAGAAGGUGGUCGGC	1530	980		
GUUGUCUAUGUAGGAUAUGCGAGGCGAGCCUAAGCAGAAGGACAUGAGGAUCACCCAUGUAUUGCGGUCUGCGUUCAGAUCGCU	38.1	141		
GUUUAGUGAGGAUAUGUGGCAUAGAUCGAGCGCGGUCGGCUACAGAAGGCACAUGAGGAUCACCCAUGUUUCUC	39.9	498		
GUUUAGUGAGGAUAUGUGGCGUGGAUCGAGCGCGGUCGGCUACAGAAGGCACAUGAGGAUCACCCAUGUUUCUC	106	280		
GUUUAGUGAGGAUAUGUGGCUUCGAUCGUGCGCGGUCUGCUACAGAAGGCACAUGAGGAUCACCCAUGUUUCUC	173	527		
GUUUAUUUACAGAAGGUGUUUUACAUGAGGAUCACCCAUGUUUAAAUUUAUAAAGAAUUUAUUUACAAGGAUAUGUACAAUUUU			34.1	19
GUUUCGUGAGGAUAUGUGGCUUCGAUCGUGCGAAGAAGGCUACAGAAGGCACAUGAGGAUCACCCAUGUUCCUC	85.7	592		
GUUUUGAUAGGAUAUACAUGAGGAUCACCCAUGUCCCACCCGUUACCUCUGACCCUAUGUAGAAGGAUCGUUUG	34.3	26.4		
GUUUUGGGAGGAUAUAUGUGGAUUAUUUUCGUAUGUUGUUUACAUGAGGAUCACCCAUGUAGAAGGUCUAGAGC	68.3	198		
GUUUUUCCUCAUGUACAUGAGGAACAUGAGGAUCACCCAUGUAGAAGGAAUUCUCUUAAAUUAAGUUAGGAUAUACAUAUAUUU	464	285		
GUUUUUUUUAGUUCAUACUAUAAGAUAGAAGGUGAAAUAUUGACAUGAGGAUCACCCAUGUAAUUCAAGGAUAUGUAGUUACUC			34.3	22.7

Sequence	apparent Kd [1] [nM]	apparent Kd [2] [nM]	apparent Kd [3] [nM]	apparent Kd [4] [nM]
UAAAAGACUAGCAAAUAGACCUUCACAUGAGGAUCACCCAUGUAGGAUAUGAGCAGAAAAUCUGCUCAGAAGGACAUGCUAGUC	3.38	3.6		
UAAACACCCUCAUGUGCCUGAGGACAUGAGGAUCACCCAUGUAAGGAUAUAGCCAUUAAAUCUAACUAGAAGGUACAGGACAUC	242	169		
UAACCUCGCGUCAGGAUAUGCGAGGACUGUGACGUGCAGAAGGGACAUGAGGAUCACCCAUGUGAAAGAAUUAA	25.2	25.4		
UAAGAGUGAGGAUAUACGUCGCUGGUCAGGAUGGACGCAUGACAUGAGGAUCACCCAUGUAGAAGGCACAAAAC	23.8	43.7		
UAAGUGUGAGGAUAUUCGUAGUACACGGAGACGUGUAUUACGGAGAAGGCACAUGAGGAUCACCCAUGUUCCUU	20.7	182		
UAAGUUGUGGUAGGAUAUACUUUAAAUUUCUCUAUCCAUACAUGAGGAUCACCCAUGUUUACAUUGUAGAAGGACCUUUUUGUU	24.2	21.1		
UAAUAAAGUGUGAGGAUAUGCUGGUCCUUAGAUCAGCAGAAGGCACAUGAGGAUCACCCAUGUAAUAUAUAAAU	40	281		
UAAUAAUAAUAAUACGUCAUUACAUGAGGAUCACCCAUGUAUAAGGAUAUGCAGUGGAAUACACUGCAGAAGGUAUACAAGACG	22.6	26.7		
UAAUAAUUAUGAGGAUAUAUACAACAUGAGGAUCACCCAUGUACCCAUGUAGUAGAAGGCAUAUUUUUAGUUAAUAACAUAACU			75.2	31.1
UAAUAUUUAUAAUAUUAUUACAUUAGAAGGCAAGACAUGUGGAUACAUGAGGAUCACCCAUGUAUUGAGGAUAUAGACAUAUAU	14.6	21.7		
UAAUUAAGUGUGAGGAUAUGCUGGUCCUUGGAUCAGCAGAAGGCACAUGAGGAUCACCCAUGUAAUUUAUUUAU	85.1	328		
UAAUUGUGAGGAUAUUCGAAUAACACGGAGACGUGUUGUUCGGAGAAGGCACAUGAGGAUCACCCAUGUUCCUU	17.5	102		
UAAUUGUGAGGAUAUUCGUUUUACACGGAGACGUGUAGAACGGAGAAGGCACAUGAGGAUCACCCAUGUUCCUU	18	100		
UACAAUCUAUCUGAGGAUAUCAUGAAAAAAACAUGAGGAUCACCCAUGUGCAGGAAAACUGCAUAUGAGAAGGCAGAUAGAUUGA			873	26.9
UACAGACAUGAGGAUCACCCAUGUAAGGAUAUCGGUACUAAUGGUAUAAUCUACUUAGCGAGAAGGUACAGUGU	33.9	30.5		
UACGGACAUGAGGAUCACCCAUGUGAGGAUAUCGAUAACGAUAGCAUAAUAUAAACGGCGAGAAGGCACAGCGU	32.6	45.8		
UACGGGAGUGGAGGAUAUGCGUAGUACGCUAGAGCAGAAGGCCACAUGAGGAUCACCCAUGUGUCGUCGAAUGCGAUACGCUGG	17.6	77.3		
UACUGGUGUGAGAAGGGACGUAUCUCCAUGAGGGUAGGGCUAUUAGAGAAGUCAGGAUAUCACAUGAGGAUCACCCAUGUGACG	8.25	9.9		
